In ChEMBL document CHEMBL1123065, “Sleep-inducing N-alkyl-5-[m-(trifluoromethyl)phenyl]-5-hydroxy-2-pyrrolidinones and N-alkyl-3-(trifluoromethyl)cinnamamides” (J Med Chem, 1985):
Calls of active or inactive are those of the source. No cut-off for these calls is given here.

Columns and labels:
Mus musculus [1] = experiment: Effective dose against Mice docility, ip administration; type: functional
In short: (§1)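 Mouse behaviour after ip dosing assessed by a modification of the method of ref 7; ataxia, docility and loss of righting reflex scored, 10 mice per dose, ED50 in mg/kg ip.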

Mus musculus [2] = experiment: Anticonvulsant activity against N-sulfamoylhexahydrozepine (10 mice were used per dose, ip); type: functional
In short: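 Mice given compound ip, 10 per dose, then challenged with N-sulfamoylhexahydroazepine by methods of ref 9; ED50 (mg/kg ip) for protection determined.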

Mus musculus [3] = experiment: Ability to reinduce anesthesia (70 mg/kg, iv) following recovery of loss of righting reflex obtained with hexobarbital.; type: functional
Mus musculus [4] = experiment: Effective dose against Mice ataxia, ip administration; type: functional; in short: as §1
Mus musculus [5] = experiment: Effective dose against loss of righting reflex in mice (10 mice per dose, ip); type: functional; in short: as §1
Mus musculus [6] = experiment: Ability to produce neurological deficit in the rotarod test (10 mice were used per dose, ip); type: functional
In short: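 Rotarod method of ref 10, intraperitoneal dosing, 10 mice per dose; neurological deficit scored and ND50 (mg/kg ip) derived.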

[7] = Lethal dose was obtained by 2-h post administration (ip), using four male Royal Hart Wistar rats; type: toxicity, organism-based; conditions: rat, in vivo
In short: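 Male Royal Hart Wistar rats, 136-160 g, housed in pairs in wire cages, given compound ip; deaths read 2 h after dosing, four rats per compound; LD50 estimated by probit analysis.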

[8] = Ratio of the oral dose of the test compound relative to that of methaqualone (15 mg/kg, po) to induce sleep in Cebus monkey;NA is Not Active.; type: functional, organism-based
In short: (§2)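 Cebus monkeys restrained in chairs within sound-attenuated cubicles; dosing per os at 5:00 p.m., five channels recorded, EEG over 13.5 h, Monday–Thursday, visually scored. Each animal its own control versus last 15 control nights (intragastric carboxymethylcellulose placebo). Value is oral dose of test substance relative to methaqualone 15 mg/kg po inducing sleep in the same monkey; NA = no sleep at any dose.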

Mus musculus [9] = experiment: Effective dose against loss of righting reflex in mice;10 mice per dose(ip); type: functional; in short: as §1
Monkey = experiment: Ratio of the oral dose of the test compound relative to that of methaqualone (15 mg/kg, po) to induce sleep in Cebus monkey; type: functional; in short: as §2
[10] = Ratio of the oral dose of the test compound relative to that of methaqualone (15 mg/kg, po) to induce sleep in Cebus monkey; NA is Not Active.; type: functional, organism-based; in short: as §2

Row | SMILES | ED50 (Mus musculus [1]) | ED50 (Mus musculus [2]) | RD50 (Mus musculus [3]) | ED50 (Mus musculus [4]) | ED50 (Mus musculus [5]) | ND50 (Mus musculus [6]) | LD50 at 2 h [7] | Ratio [8] | ND50 (Mus musculus [9]) | Sleep ratio (Monkey) | Ratio [10]
1 | CC(C)CNC(=O)CCC(=O)c1cccc(C(F)(F)F)c1 | > 200 mg/kg | > 200 mg/kg | >200 mg/kg | > 200 mg/kg | > 200 mg/kg | >200 mg/kg | 162 mg/kg | – | – | – | –
2 | NC(=O)/C=C/c1cccc(C(F)(F)F)c1 | 37.5 mg/kg | 49.5 mg/kg | 17.2 mg/kg | 42.9 mg/kg | 54.5 mg/kg | 46.9 mg/kg | 260 mg/kg | inactive | – | – | –
3 | CN(C)C(=O)/C=C/c1cccc(C(F)(F)F)c1 | – | – | >75 mg/kg | > 75 mg/kg | – | – | 300 mg/kg | – | >75 mg/kg | – | –
4 | CNC(=O)/C=C/c1cccc(C(F)(F)F)c1 | 92.9 mg/kg | 84.1 mg/kg | 76.3 mg/kg | 120 mg/kg | 200 mg/kg | 149 mg/kg | 275 mg/kg | – | – | 0.5 | –
5 | O=C(/C=C/c1cccc(C(F)(F)F)c1)NCCO | 78.6 mg/kg | 100 mg/kg | 66.7 mg/kg | 117 mg/kg | 186 mg/kg | 115.8 mg/kg | 400 mg/kg | – | – | – | –
6 | CNC(=O)/C=C(\C)c1cccc(C(F)(F)F)c1 | 87.5 mg/kg | > 75 mg/kg | 56.3 mg/kg | 87.5 mg/kg | > 100 mg/kg | >75 mg/kg | > 400 mg/kg | – | – | – | –
7 | CN1CCN(C(=O)CCC(=O)c2cccc(C(F)(F)F)c2)CC1 | > 50 mg/kg | > 37.5 mg/kg | >37.5 mg/kg | > 50 mg/kg | > 50 mg/kg | >37.5 mg/kg | > 400 mg/kg | – | – | – | –
8 | CCCN1C(=O)CCC1(O)c1cccc(C(F)(F)F)c1 (stereo unspecified) | > 200 mg/kg | 150 mg/kg | 131.9 mg/kg | > 200 mg/kg | 200 mg/kg | >200 mg/kg | > 400 mg/kg | – | – | – | –
9 | CCCCN1C(=O)CCC1(O)c1cccc(C(F)(F)F)c1 (stereo unspecified) | > 200 mg/kg | 183 mg/kg | 150 mg/kg | > 200 mg/kg | > 200 mg/kg | >200 mg/kg | > 400 mg/kg | inactive | – | – | –
10 | CCC(O)CNC(=O)/C=C/c1cccc(C(F)(F)F)c1 (stereo unspecified) | 87.5 mg/kg | 64.4 mg/kg | 68.8 mg/kg | 90 mg/kg | 92.9 mg/kg | 57.9 mg/kg | 333 mg/kg | inactive | – | – | –
11 | CC(C)NC(=O)CCC(=O)c1cccc(C(F)(F)F)c1 | > 200 mg/kg | > 150 mg/kg | 126.9 mg/kg | > 200 mg/kg | > 200 mg/kg | >150 mg/kg | > 400 mg/kg | – | – | – | –
12 | CN1C(=O)CCC1(O)c1cccc(C(F)(F)F)c1 (stereo unspecified) | 93.8 mg/kg | 51.6 mg/kg | 45.1 mg/kg | 129 mg/kg | 133 mg/kg | 106.5 mg/kg | 367 mg/kg | – | – | 1 | –
13 | CCN1C(=O)CCC1(O)c1cccc(C(F)(F)F)c1 (stereo unspecified) | > 100 mg/kg | > 75 mg/kg | 68.8 mg/kg | > 100 mg/kg | > 100 mg/kg | >75 mg/kg | > 400 mg/kg | – | – | – | inactive
14 | CNC(=O)/C(C)=C/c1cccc(C(F)(F)F)c1 | 75 mg/kg | 68.8 mg/kg | 24.7 mg/kg | 75 mg/kg | > 100 mg/kg | >75 mg/kg | 300 mg/kg | – | – | 0.3 | –
15 | CN1CCN(C(=O)/C=C/c2cccc(C(F)(F)F)c2)CC1 | > 100 mg/kg | > 75 mg/kg | >75 mg/kg | > 100 mg/kg | > 100 mg/kg | >75 mg/kg | 300 mg/kg | – | – | – | –
16 | Cc1ccccc1-n1c(C)nc2ccccc2c1=O [METHAQUALONE] | 35.6 mg/kg | 31.5 mg/kg | 21.9 mg/kg | 34.4 mg/kg | 39.8 mg/kg | 31.5 mg/kg | 565 mg/kg | – | – | 1 | –
17 | Cc1cccc(C2(O)CCC(=O)N2C)c1 (stereo unspecified) | 81.5 mg/kg | 60.9 mg/kg | 49.5 mg/kg | 93 mg/kg | 138 mg/kg | 111.5 mg/kg | 300 mg/kg | – | – | – | inactive
18 | CN1C(=O)CCC1(O)c1ccccc1 (stereo unspecified) | > 200 mg/kg | 138 mg/kg | 150 mg/kg | > 200 mg/kg | > 200 mg/kg | >200 mg/kg | 300 mg/kg | – | – | – | –
19 | O=C1CCC(O)(c2cccc(C(F)(F)F)c2)N1 (stereo unspecified) | > 200 mg/kg | > 200 mg/kg | 150 mg/kg | > 200 mg/kg | > 200 mg/kg | >200 mg/kg | > 400 mg/kg | – | – | 0.1 | –
20 | CN1C(=O)CCC1(O)c1ccc(C(F)(F)F)cc1 (stereo unspecified) | > 200 mg/kg | 132 mg/kg | >200 mg/kg | > 200 mg/kg | > 200 mg/kg | 140.5 mg/kg | > 400 mg/kg | – | – | – | –
21 | CN(C)C(=O)CCC(=O)c1cccc(C(F)(F)F)c1 | > 50 mg/kg | > 37.5 mg/kg | 127.6 mg/kg | > 50 mg/kg | > 50 mg/kg | >37.5 mg/kg | 300 mg/kg | – | – | – | –
22 | CN1C(=O)CCC1(O)c1cccc(Cl)c1 (stereo unspecified) | 158 mg/kg | > 150 mg/kg | >150 mg/kg | 186 mg/kg | > 200 mg/kg | >150 mg/kg | > 400 mg/kg | – | – | – | –
23 | O=C(CCC(=O)c1cccc(C(F)(F)F)c1)NC1CCCCC1 | > 200 mg/kg | > 200 mg/kg | >200 mg/kg | > 200 mg/kg | > 200 mg/kg | >200 mg/kg | > 400 mg/kg | – | – | – | –
24 | CCC(C)NC(=O)CCC(=O)c1cccc(C(F)(F)F)c1 (stereo unspecified) | > 200 mg/kg | > 200 mg/kg | >50 mg/kg | > 200 mg/kg | > 200 mg/kg | >150 mg/kg | 300 mg/kg | – | – | – | –
25 | O=C(/C=C/c1ccccc1)NCCO [IDROCILAMIDE] | 183 mg/kg | 117 mg/kg | 75 mg/kg | 183 mg/kg | > 200 mg/kg | >200 mg/kg | > 400 mg/kg | – | – | – | –
26 | CCNC(=O)/C=C/c1cccc(C(F)(F)F)c1 | – | – | >75 mg/kg | 90 mg/kg | – | – | 333 mg/kg | – | >75 mg/kg | – | –
